In article PMC5483893 (Journal of Medicinal Chemistry, 2017):

Experiments:
[1] = system: acetylated α-tubulin (AcTub) in QBI-293 cells; assay: Acetyl-tubulin assay; format: cell-based; details: for MT activity (AcTub increase), inactive compounds: QBI-293 cells, 1 and 10 μM; for elevation in AcTub without decrease of α-tubulin: 1 or 10 μM
Method in brief: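 QBI-293 cells kept at 37 °C, 5% CO₂, trypsinised and plated at 6 × 10⁵ cells/well, then exposed overnight-later to vehicle (DMSO) or test compound for 4 h. Lysis in RIPA with protease inhibitors, 1 mM PMSF and 1 μM TSA; 100000g spin, 30 min, 4 °C. BCA protein, then AcTub ELISA. Fold-change versus vehicle, at least triplicate, two-tailed unpaired t test.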

[2] = system: total α-tubulin in QBI-293 cells; assay: Total α-tubulin ELISA; format: cell-based; details: at doses typically required to induce an elevation in AcTub
Method in brief: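 QBI-293 cells were plated at 6 × 10⁵ cells/well, grown overnight at 37 °C and 5% CO₂, then given fresh medium with vehicle (DMSO) or 1 and 10 μM test compound for 4 h. Lysis was in RIPA with protease inhibitors, 1 mM PMSF and 1 μM TSA, followed by 100000g for 30 min at 4 °C. Supernatant was BCA-normalized and α-tubulin measured by ELISA as fold-change versus vehicle. Samples were run at least in triplicate; significance was by two-tailed unpaired t test.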

Structure (SMILES)	MT activity (AcTub increase), inactive compounds [1]	elevation in AcTub without decrease of α-tubulin [1]	also measured
Fc1cccc(F)c1-c1cncn1-c1ccc(OC(F)(F)F)cc1 [Compound 42, 5-(2,6-Difluorophenyl)-1-(4-(trifluoromethoxy)phenyl)-1H-imidazole]	do not cause a detectable increase in AcTub		
Cc1nc(Cl)c(-c2c(F)cccc2F)n1-c1ccc(Cl)cc1 [Compound 85, 4-Chloro-1-(4-chlorophenyl)-5-(2,6-difluorophenyl)-2-methyl-1H-imidazole]			effect on total α-tubulin levels [2]: cause a significant reduction in total α-tubulin levels
Fc1ccc(F)c(-c2c(Cl)ncn2-c2ccc(Cl)cc2)c1 [Compound 80, 4-Chloro-1-(4-chlorophenyl)-5-(2,5-difluorophenyl)-1H-imidazole]	inactive		
Cc1nc(Cl)c(-c2c(F)cc(F)cc2F)n1-c1ccc(Cl)nc1 [Compound 74, 2-Chloro-5-(4-chloro-2-methyl-5-(2,4,6-trifluorophenyl)-1H-imidazol-1-yl)pyridine]		produce an elevation in AcTub at 1 or 10 μM without decreasing α-tubulin level	
Fc1cc(-n2c(-c3c(F)ccc(F)c3F)cnc2Cl)ccc1Cl [Compound 72, 2-Chloro-1-(4-chloro-3-fluorophenyl)-5-(2,3,6-trifluorophenyl)-1H-imidazole]		produce an elevation in AcTub at 1 or 10 μM without decreasing α-tubulin level	
Cc1cc(F)c(-c2cncn2-c2ccc(Cl)cc2)c(F)c1 [Compound 48, 1-(4-Chlorophenyl)-5-(2,6-difluoro-4-methylphenyl)-1H-imidazole]	do not cause a detectable increase in AcTub		
Fc1cccc(F)c1-c1cncn1-c1ccc(Cl)cc1 [Compound 43, 1-(4-Chlorophenyl)-5-(2,6-difluorophenyl)-1H-imidazole]	do not cause a detectable increase in AcTub		
Cc1nc(Cl)n(-c2ccc(Cl)cc2)c1-c1c(F)ccc(Cl)c1F [Compound 30, 2-Chloro-5-(3-chloro-2,6-difluorophenyl)-1-(4-chlorophenyl)-4-methyl-1H-imidazole]			effect on total α-tubulin levels [2]: cause a significant reduction in total α-tubulin levels
Cc1ccc(F)c(-c2cnc(Cl)n2-c2ccc(Cl)cc2)c1F [Compound 63, 2-Chloro-1-(4-chlorophenyl)-5-(2,6-difluoro-3-methylphenyl)-1H-imidazole]			effect on total α-tubulin levels [2]: cause a significant reduction in total α-tubulin levels
Cc1ncn(-c2ccc(Cl)cc2)c1-c1c(F)ccc(Cl)c1F [Compound 29, 5-(3-Chloro-2,6-difluorophenyl)-1-(4-chlorophenyl)-4-methyl-1H-imidazole]		produce an elevation in AcTub at 1 or 10 μM without decreasing α-tubulin level	
Cc1nc(Cl)n(-c2ccc(Cl)cc2)c1-c1c(F)ccc(F)c1F [Compound 36, 2-Chloro-1-(4-chlorophenyl)-4-methyl-5-(2,3,6-trifluorophenyl)-1H-imidazole]		produce an elevation in AcTub at 1 or 10 μM without decreasing α-tubulin level	
Clc1ccc(-n2cncc2-c2ccccc2)cc1 [Compound 50, 1-(4-Chlorophenyl)-5-phenyl-1H-imidazole]	essentially devoid of MT activity		
Fc1cccc(F)c1-c1cncn1-c1ccccc1Cl [Compound 53, 1-(2-Chlorophenyl)-5-(2,6-difluorophenyl)-1H-imidazole]	do not cause a detectable increase in AcTub		
COc1ccc(F)c(-c2cncn2-c2ccc(Cl)cc2)c1F [Compound 49, 1-(4-Chlorophenyl)-5-(2,6-difluoro-3-methoxyphenyl)-1H-imidazole]	do not cause a detectable increase in AcTub		
COc1ccc(-n2cncc2-c2c(F)cc(F)cc2F)cc1 [Compound 26, 1-(4-Methoxyphenyl)-5-(2,4,6-trifluorophenyl)-1H-imidazole]	do not cause a detectable increase in AcTub		
Fc1cc(Cl)ccc1-n1cnc(Cl)c1-c1c(F)cccc1F [Compound 78, 4-Chloro-1-(4-chloro-2-fluorophenyl)-5-(2,6-difluorophenyl)-1H-imidazole]		produce an elevation in AcTub at 1 or 10 μM without decreasing α-tubulin level	
Fc1cc(F)c(-c2cncn2-c2ccc(Cl)cc2)c(F)c1 [Compound 25, 1-(4-Chlorophenyl)-5-(2,4,6-trifluorophenyl)-1H-imidazole]	do not cause a detectable increase in AcTub		
Fc1ccc(Cl)c(F)c1-c1c(Cl)ncn1-c1ccc(Cl)cc1 [Compound 64, 4-Chloro-5-(3-chloro-2,6-difluorophenyl)-1-(4-chlorophenyl)-1H-imidazole]		produce an elevation in AcTub at 1 or 10 μM without decreasing α-tubulin level	
Fc1ccc(-c2cnc(Cl)n2-c2ccc(Cl)cc2)cc1 [Compound 75, 2-Chloro-1-(4-chlorophenyl)-5-(4-fluorophenyl)-1H-imidazole]	essentially devoid of MT activity		
Cc1ncn(-c2ccc(Cl)cc2)c1-c1c(F)ccc(F)c1F [Compound 35, 1-(4-Chlorophenyl)-4-methyl-5-(2,3,6-trifluorophenyl)-1H-imidazole]		produce an elevation in AcTub at 1 or 10 μM without decreasing α-tubulin level	
Cc1nc(C)n(-c2ccc(Cl)cc2)c1-c1c(F)ccc(Cl)c1F [Compound 31, 5-(3-Chloro-2,6-difluorophenyl)-1-(4-chlorophenyl)-2,4-dimethyl-1H-imidazole]		produce an elevation in AcTub at 1 or 10 μM without decreasing α-tubulin level	
Fc1cccc(F)c1-c1c(Cl)ncn1-c1ccccc1Cl [Compound 102, 4-Chloro-1-(2-chlorophenyl)-5-(2,6-difluorophenyl)-1H-imidazole]		produce an elevation in AcTub at 1 or 10 μM without decreasing α-tubulin level	
Fc1ccc(-c2c(Cl)ncn2-c2ccc(Cl)cc2)cc1 [Compound 76, 4-Chloro-1-(4-chlorophenyl)-5-(4-fluorophenyl)-1H-imidazole]	essentially devoid of MT activity		
COc1ccc(-n2c(-c3c(F)cc(F)cc3F)cnc2Cl)cc1 [Compound 60, 2-Chloro-1-(4-methoxyphenyl)-5-(2,4,6-trifluorophenyl)-1H-imidazole]		produce an elevation in AcTub at 1 or 10 μM without decreasing α-tubulin level	
Fc1cc(F)c(-c2c(Cl)ncn2-c2ccc(Cl)cc2)c(F)c1 [Compound 54, 4-Chloro-1-(4-chlorophenyl)-5-(2,4,6-trifluorophenyl)-1H-imidazole]		produce an elevation in AcTub at 1 or 10 μM without decreasing α-tubulin level	
COc1ccc(-n2cnc(Cl)c2-c2c(F)cc(F)cc2F)cc1 [Compound 59, 4-Chloro-1-(4-methoxyphenyl)-5-(2,4,6-trifluorophenyl)-1H-imidazole]		produce an elevation in AcTub at 1 or 10 μM without decreasing α-tubulin level	
Fc1cccc(F)c1-c1cncn1-c1ccccc1 [Compound 52, 5-(2,6-Difluorophenyl)-1-phenyl-1H-imidazole]	do not cause a detectable increase in AcTub		
